Experimental data from the array DNA melting data of Ke et al. (doi:10.1101/2024.01.08.574731).

Tests used:
[1] = folding enthalpy; higher = less favourable; fluorescence melt of hairpins on a sequencing array, two-state fit; conditions: sodium 0.088 M
Procedure, shortened: (§1)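 Bootstrapped two-state fits yielded melting temperature and folding enthalpy for library hairpins. Cy3 fluorescence, with annealed Cy3 and quencher oligos, was imaged on a sequenced MiSeq flow cell in 50 mM Na-HEPES pH 8.0, 25 mM NaCl in 2.5 °C steps up to 60 °C, and normalised to pre-quench Cy3 and to control constructs. Four replicates were combined by inverse variance, and fitted temperatures were raised by 9.35 °C to match UV melts.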

[2] = melting temperature; fluorescence melt of hairpins on a sequencing array, two-state fit, raised by 9.35 °C to match UV melts; conditions: sodium 0.088 M
Procedure, shortened: as §1

Sequence	folding enthalpy [1] [kcal/mol]	Tm [2] [°C]
GAATACGCGAAAGCGTTC (((..(((....))))))	-7.08	26.7
GGTGGGGGAAACTCCGCC ((.((.(....).)).))	-26.4	49.6
GATCAAGCCGTTGATC ((((((....))))))	-29.4	46.5
GTTTTCGAAAGAACAAC ((((((....))).)))	-12.2	30.5
GATAGCGAAAGCTGGATC ((((((....)))..)))	-12.9	29.6
GCCAGGCGAAAGCCACGC ((..(((....)))..))	-13.1	38.8
GCAGCTCCGAAAGGATGC (((..(((....))))))	-16.2	41.5
GTCCGCGAAAGCGTCGAC ((((((....)))..)))	-13.3	37.2
GACCTAGGAAACTAGGCC (.(((((....))))).)	-19.3	39.5
GCTTTCGGAAACGAAAGC (((((((....)))))))	-43.1	68
GTTGGAGCGAAAGCTAAC (((..(((....))))))	-21.4	36.9
GAGTTCGGAAACGAGCTC (((.(((....))).)))	-31.3	51.7
CGCCACGGAAACGTGCG (((.(((....))))))	-24.7	54.4
GTGCAAGGAAACTTGCGC (.(((((....))))).)	-27.6	59.1
GATCAAAAGCTTGATC ((((((....))))))	-25.6	38
GCGTACGAAAGTAACCGC ((((((....)))..)))	-22.1	45
GTCTTTGCGAAAGCAGAC (((..(((....))))))	-16.3	34.6
GGAACTGGAAACAGTTTC (.(((((....))))).)	-27.7	46.2
GATATGGAAACATATC ((((((....))))))	-29.7	46.1
CGTCCGGAAACGGAACG ((((((....))).)))	-24.9	49.9
GCGTTCGAAAGAAGCCGC ((((((....)))..)))	-22.7	35.9
GGAGCGCCGAAAGGCTCC (((..(((....))))))	-14.7	44.2
GAGAAGGGAAACCTTCTC (((((((....)))))))	-50.6	55.5

Sequence	folding enthalpy [1] [kcal/mol]	Tm [2] [°C]
GACTCCGGAAACGAAGTC ((((.((....)).))))	-29.4	37.1
GGAGAGACGAAAGTCTCC (((..(((....))))))	-9.49	44
GGCAGCGAAAGCTTGCC ((((((....))).)))	-27.1	63.1
GCACACCGAAAGGTTTGC (((.(((....))).)))	-40.7	52.3
GCCCTGCGAAAGCGGCGC ((.(.((....)).).))	-15	62
GCAACCGGAAACGGTTAC (.(((((....))))).)	-12.4	41.2
GAGACCGAAAGGTTTCTC ((((((....)))..)))	-22.5	50.6
GCACTGCGAAAGCAGAGC ((.((((....)))).))	-20.7	65.9
GTCTCCGAAAGGAAGAC ((((((....))).)))	-27.2	52.1
GTAGTGGGAAACTGCTAC ((((..(....)..))))	-23.4	36.8
GGGGCGACGAAAGTCCCC (((..(((....))))))	-16.4	56
GATCGCAATGGCGATC ((((((....))))))	-35.6	67.4
GATCTTCCTTAAGATC ((((((....))))))	-27.8	42.1
GTATCCGAAAGGACGTAC ((((((....)))..)))	-9.37	25.9
GGGGTTGGAAACGACTCC ((.((.(....).)).))	-23.1	41.6
GTTGGAGGAAACCCCAAC (((((.(....).)))))	-35.2	44.5
GATCTTCCAAAAGATC ((((((....))))))	-32	41.7
GGCAACCGAAAGGTCGCC (((.(((....))).)))	-37.3	58.9
GATCTACCGATAGATC ((((((....))))))	-35.5	37.8
GATCGAATATCGATC ((((((...))))))	-33.4	50.4
GATCAACATTTTGATC ((((((....))))))	-31.1	42.6
GAAACCGAAAGGTGCTTC ((((((....)))..)))	-19.4	43.5
GGTAGTCGAAAGACGACC (((.(((....))).)))	-44.9	54.2
